This is a sample that favours compounds with a hit; in the whole collection about 1.9% have one here.
RAD54 inh – RAD54 (human) branch migration inhibition; Q92698; RAD54 Holliday junction branch migration, FAM/BHQ fluorescence; inhibition, % at 10.4 µM; 360,000 tested, 0.14% active;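 active = mean normalized replicate activity at least 40 and at least half of replicates scoring 40 or more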;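 also: inhibitors cause a drop in the FAM fluorescence signal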
Ecoli rRNA inh – inhibits bacterial ribosomal RNA function over humanized ribosomes | E. coli WT GFP vs humanized-ribosome RFP mutants, fluorescence, 24 h; stronger effect = lower value; DMSO median 0, no signal -100 | AID 720706 | GFP signal change (wild-type ribosome), % (no concentration beside the values) | 350,000 tested, 1.6% active;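 active = significant combined selectivity score with lowered wild-type GFP, culture density cut under 30%, mutant RFP and density less affected; inactive = any of these conditions unmet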
PglD DTNB – blocks C. jejuni PglD acetyltransferase activity | purified PglD enzyme, DTNB colorimetric CoA detection | inhibition, % at 12.5 µM | 360,000 tested, 0.098% active; in the data active = inhibition above about 16%, passing the limit was not always enough
RAD52 inh – inhibitors of human RAD52 DNA annealing; recombinant RAD52 DNA annealing, FRET fluorescence; 360,000 tested, 0.46% active; AID 651710; inhibition, % at 18.7 µM;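 active = every replicate showing at least 50% inhibition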
Target sequence (P43351 whole entry, looked up): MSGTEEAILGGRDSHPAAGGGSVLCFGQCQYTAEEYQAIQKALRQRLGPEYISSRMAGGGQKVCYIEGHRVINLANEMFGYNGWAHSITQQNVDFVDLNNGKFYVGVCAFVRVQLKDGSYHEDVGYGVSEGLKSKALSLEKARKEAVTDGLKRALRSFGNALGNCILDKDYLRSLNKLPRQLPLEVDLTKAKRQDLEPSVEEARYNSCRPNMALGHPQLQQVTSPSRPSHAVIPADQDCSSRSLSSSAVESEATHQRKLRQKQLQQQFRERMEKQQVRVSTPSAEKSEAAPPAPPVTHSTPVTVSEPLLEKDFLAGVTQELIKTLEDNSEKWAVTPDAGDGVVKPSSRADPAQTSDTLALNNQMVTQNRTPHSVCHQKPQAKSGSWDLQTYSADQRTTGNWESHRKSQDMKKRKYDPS
Cneo AK release – Cryptococcus neoformans lysis via adenylate kinase release; C. neoformans lysis, adenylate kinase release luminescence, 4 h; normalised: neutral wells 0, clomiphene wells 100; lysis activity, % at 15 µM; 360,000 tested, 0.2% active; AID 651654;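 active = mean lysis activity across replicates of at least 80%, whatever share of replicates individually reach that level; inactive = mean lysis activity below 80%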
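Test system: log-phase Cryptococcus neoformans yeast cells. Input: 5 × 10^6 yeast cells/mL. Medium: fresh YPD growth medium. Doses: single dose. Incubation: static 4 h at 37 °C with compound, 1 h detection. Measured by: luminescent adenylate kinase detection reagent. Read-out: signal increase indicating cell lysis. Benchmarks: Clomiphene.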
A number is an active result; . = inactive; / = no result shown; ! = a repeat was not active.

SMILES	RAD54 inh	Ecoli rRNA inh	PglD DTNB	RAD52 inh	Cneo AK release
CC(=O)c1cnn(-c2ccccc2)c1C	/	.	/	.	/
CCCN1C(=O)/C(=C/c2ccc(C)s2)SC1=Nc1ccc(OC)cc1	.	/	.	/	.
CO[C@@H]1CN(C)C(=O)c2cc(NC(=O)NC3CCCC3)ccc2OC[C@H](C)N(CC2CC2)C[C@H]1C	/	.	/	/	/
C[C@H](CO)N1C[C@H](C)[C@@H](CN(C)C(=O)CCCN(C)C)OCc2cn(nn2)CCCC1=O	.	.	.	.	.
COCCCn1c(SCCc2ccccc2)nc2cc(OC)c(OC)cc2c1=N	.	-41	.	.	.
CC(C)c1cccc(C(C)C)c1NC(=S)Nc1cccc(Cl)c1	.	-25.7	.	.	.
C/C(=N\NC(=O)c1ccc(N/N=C(\C)c2ccc(O)cc2)cc1)c1ccc(O)cc1	/	-21	/	.	/
CN(C)CCCN1C(=O)c2cc3ccccc3cc2C1=O	.	.	.	.	.
COC(=O)/C(=C\Nc1ccc(Oc2ccccc2OC(C)C)nc1)NC(=O)c1ccccc1	/	/	/	.	.
COc1ccc(NS(=O)(=O)c2cccc(Cl)c2)cc1S(=O)(=O)N1CCCCC1	.	.	.	.	.
COc1ccc(C(=O)NCC(c2ccco2)N2CCc3ccccc32)c(OC)c1 (configuration not stated)	.	-24	.	.	.
CCOc1ccc(OCC)c(NC(=O)CSc2nc3cccnc3n2C)c1	.	-33.0	.	.	.
O=C(Nc1cccc(Cl)c1)c1ccc2c(=O)n3c(nc2c1)CCCCC3	.	/	.	/	.
COc1ccc2c3c(n(C)c2c1)[C@@H](CO)N(CC1CCCC1)CC31CCN(C(=O)Nc2ccccc2)CC1	/	.	/	.	/
COc1cccc(/C=N/Nc2nc(N3CCCC3)nc(N3CCCC3)n2)c1O	.	-18	.	.	.
NC(=S)Nc1cccc(Cl)c1	.	.	.	.	.
CCOC(=O)c1ccc2[nH]c3c(c2c1)CCCC3	.	.	.	.	.
O=C(C[C@H]1C=C[C@H](NS(=O)(=O)c2ccccc2)[C@H](CO)O1)N1CCc2ccccc2C1	/	.	/	.	/
CSc1nsc(N/N=C/c2ccc3c(c2)OCO3)c1C#N	/	-29	/	.	/
CCc1nc2ccccc2c(=O)n1NC(=O)c1c(O)c2ccccc2n(CC)c1=O	/	-30	/	.	/
N#Cc1cccc(-c2ccc(C3[C@@H]4CN(C(=O)Nc5ccc6c(c5)OCO6)C[C@H]3N4)cc2)c1 (some centres not stated)	/	.	/	55	/
Cc1ccccc1NC(=S)NC(=O)CCc1ccccc1	.	/	.	/	103.5
N#C/C(=C\c1ccc(Cl)cc1)C(=O)NC1CC1	/	.	/	.	/
O=C(C1CCCCC1)N1CC(=O)N2[C@H](CO)[C@H](c3ccc(C#CCc4ccccc4)cc3)[C@@H]2C1	/	.	/	/	/
CN1C[C@H]2[C@@H](c3ccccc31)[C@H](CO)N2Cc1ccccc1	.	.	.	/	.
SMILES	RAD54 inh	Ecoli rRNA inh	PglD DTNB	RAD52 inh	Cneo AK release
CCOc1ccc(NC(=S)NNC(=O)c2ccc(Br)cc2)cc1	/	-15	/	.	/
CCc1ccc2nc(N(CCCN(C)C)C(=O)c3ccc(C(=O)c4ccccc4)cc3)sc2c1	.	.	.	.	.
Cc1onc(-c2ccccc2)c1C(=O)NC(=S)NNC(=O)c1cc(-c2ccc(F)cc2)n[nH]1	.	-33	.	.	.
C[C@@H]1CN([C@H](C)CO)C(=O)c2cccc(NC(=O)Nc3ccc4c(c3)OCO4)c2O[C@H]1CN(C)S(=O)(=O)c1cccs1	.	.	.	.	.
CC(C)NC(=O)N1[C@@H]2CN(C)C[C@H]1C2c1ccc(Br)cc1 (some centres not stated)	/	.	/	/	/
COc1cccc(CN(C)C(=O)c2cc(-c3ccc(OC)c(OC)c3)nc3ccccc23)c1	.	.	.	.	.
C/C(=N\NC(=O)c1cccc(O)c1)c1cccc(NC(=O)c2ccc(F)cc2)c1	.	.	.	.	.
COc1cccc(CNc2nc3cc(-c4cccc(OC)c4)sc3c(=O)n2C)c1	.	.	.	.	.
CCc1nc(Nc2ccccc2)c2nnn(Cc3ccccc3)c2n1	.	-30.3	.	.	.
Cc1ncc(/C=C2\C(=O)Nc3ccccc32)[nH]1	/	-19	/	.	/
FC(F)(F)CN1C[C@@H]2C(c3ccccc3)[C@H](C1)N2CC(F)(F)F (some centres not stated)	/	.	/	/	/
C[C@H](CO)N1C[C@H](C)[C@@H](CN(C)S(=O)(=O)c2ccc(Cl)cc2)Oc2ccc(NC(=O)CCCCCC(=O)Nc3ccccc3N)cc2CC1=O	/	.	/	/	/
COc1ccc(CN(C)C[C@@H]2OCCCC[C@H](C)Oc3ccc(NC(=O)Nc4ccc(C(F)(F)F)cc4)cc3C(=O)N([C@H](C)CO)C[C@H]2C)cc1	.	/	.	65	.
O=C(O)c1cc([N+](=O)[O-])ccc1Nc1ccccc1	.	-34	.	.	.
Cc1c(/C=N/O)c2ccccn2c1C(=O)c1ccc(F)cc1	.	-28	.	.	.
N#Cc1ccc(-c2ccc(C3[C@@H]4CN(C(=O)c5ccc6c(c5)OCO6)C[C@H]3N4)cc2)cc1 (some centres not stated)	/	.	/	56!	/
Cc1[nH]c2ccccc2c1CCNC(=O)c1ccc2nccnc2c1	.	.	.	.	.
CNC[C@H]1Oc2ccc(NS(C)(=O)=O)cc2CC(=O)N(C)C[C@@H]1C	/	.	/	/	/
Cc1ccc(S(=O)(=O)CNC(=S)c2ccc3ccccc3c2)cc1	.	-24	.	.	.
CC(C)NC(=O)N(C)C[C@@H]1Oc2ccc(NS(=O)(=O)c3ccc(F)cc3)cc2C(=O)N([C@@H](C)CO)C[C@H]1C	.	.	.	.	.
CCN(CC)c1ccc(/C=N/NC(=O)c2ccco2)cc1	.	/	.	/	/
O=C(C[C@@H]1C[C@@H]2c3cc(NC(=O)C4CCC4)ccc3O[C@@H]2[C@@H](CO)O1)NCc1ccc2c(c1)OCO2	.	.	.	.	.
CC1S/C(=N/N=C/c2ccco2)N(Cc2ccc(F)cc2)C1=O (configuration not stated)	/	.	/	.	/
O=C(O)CC/C(=N\Nc1ccc(Cl)cc1)c1cccs1	.	-28.3	.	.	.
CC(=O)N1[C@H](CO)[C@H](c2ccc(C3=CCCCC3)cc2)[C@@H]1CNC(=O)CC1CC1	/	.	/	.	/
COc1ccccc1C(=O)Nc1ccc2c(c1)C(=O)N(C)C[C@@H](OC)[C@H](C)CN(C)[C@@H](C)CO2	.	.	.	.	111.9
CCn1c2ccccc2c2cc(NC(=O)c3ccco3)ccc21	.	-35	.	.	.
O=C(NC(=S)Nc1ccccc1N1CCOCC1)c1cccs1	/	-29.0	/	.	/

Bioassay records from PubChem.
